Test results: publication PMC6076386 (Biochemistry, 2017)
Entries after “also recorded” stand apart in the source; their conditions may differ.

Tests used:
[1] = biological target: Wild Type PPACK-IIa (human plasma thrombin), ABE I (Homo sapiens, UniProt P00734); test: 2D 1H-15N HSQC NMR titration, wild-type PPACK-thrombin; assay type: binding; conditions: native PAR3 sequence, 15N-D54 and 15N-F47, PPACK-IIa; pH 6.5, 25 °C
Outline: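 Human plasma thrombin blocked with PPACK (4:1 inhibitor:enzyme, 37 °C, 30 min), buffer-exchanged into 25 mM H₃PO₄, 150 mM NaCl, 0.2 mM EDTA, 10% D₂O, pH 6.5, 25 °C. ¹⁵N-labeled PAR3(44–56) held at 50 μM while thrombin (starting 210 μM) was serially diluted, spanning 4:1 to 0.1:1 ratios. Chemical-shift changes were fitted with a ligand-normalized quadratic for K_D. At least triplicate; Monte-Carlo errors assumed 10% dilution error.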

thrombin ABE I = conditions: cited from earlier work
[2] = system: thrombin ABE I region 65–84; conditions: cited from earlier work
PAR3 (Homo sapiens) = PAR3 (Homo sapiens) (UniProt O00254); test: fluorescence titration; conditions: cited from earlier work

Substance	binding affinity by 15N-HSQC NMR titration [1]	binding by X-ray crystallography (thrombin ABE I)	HDX-MS binding region [2]	Kd (PAR3 (Homo sapiens)) [nM]
PAR3 (^44Q N T ^15F E E F P L S ^15D I E[56]) [PAR3 (44–56)]	binding affinities could not be determined; also recorded: bound too tightly to thrombin	confirmed to bind in a specific manner to thrombin ABE I	both bind to the thrombin ABE I region 65–84	
Thrombin (from UniProt P00734)				2000
hirudin [reference compound]			both bind to the thrombin ABE I region 65–84	
